Source: PubChem BioAssay
Hits are enriched below; roughly 4.7% of the tested compounds scored in any of these assays.
MT1-MMP act inh – inhibitors of human MT1-MMP activation. 360,000 compounds, 0.061% hits. P50281. GFP/RFP ratio change, % at 20 µM. HT1080 RFP-PRO-GFP cells, GFP/RFP ratio fluorescence, overnight; percent of plate control window, DMSO zero. AID 651647;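 active = GFP/RFP ratio change of at least 30% with cell ATP level not reduced by more than half and red fluorescence within 50% of control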
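Assay system: HT1080 cells carrying an RFP-PRO-GFP reporter | Dosing: Single dose of 20 µM compound, 1% DMSO final | Incubation: Cells overnight before dosing, compound overnight, 37 °C, 5% CO2 | Evaluation: GFP/RFP fluorescence ratio | Control set: DMSO and RFP-L50D-GFP cell wells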
ADAM10 inh – ADAM10 inhibition, QFRET primary screen | O14672 | recombinant ADAM10, EDANS/DABCYL FRET peptide cleavage, 3 h | inhibition, % at 7 µM | 370,000 compounds, 0.62% hits | AID 720582;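 active = inhibition above a per-campaign cutoff equal to the mean of compounds falling between control-based bounds plus 3 SD, cut at about 20% in these data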;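 note: 0% = DMSO wells while the 100% control is not disclosed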
MPTP block – blocks calcium-induced mitochondrial swelling; 360,000 compounds, 1.4% hits; inhibition, % at 10 µM; isolated mouse mitochondria, Ca2+ swelling absorbance, 30 min;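 active = inhibition of 50% or more, scaled per plate between neutral and stimulator controls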;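 note: 0% = DMSO wells given calcium and 100% = 1 mM EGTA wells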
ADAM17 inh – inhibitors of human ADAM17; P78536; recombinant ADAM17, EDANS/DABCYL FRET peptide cleavage; inhibition, % at 6.95 µM; 370,000 compounds, 0.83% hits;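 active = inhibition above the mean of compounds lying between control limits plus 3 SD, set per campaign, cut at about 8.5% in these data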;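 note: 0% = DMSO-only wells as the low control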
NR3A LBD binder – NR3A (human) ligand-binding domain modulation. NR3A LBD differential scanning fluorimetry, Tm shift; 0% = protein alone, 100% = glycine-bound protein. Tm shift relative to glycine control, % at 25 µM. 340,000 compounds, 2.5% hits;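 active = melting temperature shift of at least 10% of the positive control shift, at one fixed dose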
SKN-1 inh – C. elegans SKN-1 inhibition. C. elegans VP596 Pgst-4::GFP/RFP ratio, acrylamide-induced, 24 h. inhibition, % at 21.8 µM. 360,000 compounds, 0.49% hits;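 active = interference check ratio from 0.5 to 1.5 plus GFP to RFP signal ratio inhibition reaching or exceeding a fixed threshold, cut at about 30% in these data, passing the limit was not always enough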
An asterisk follows results filed as active; / = no result shown.

SMILES | MT1-MMP act inh | ADAM10 inh | MPTP block | ADAM17 inh | NR3A LBD binder | SKN-1 inh
COc1ccc(C(=O)N2CCCC(Nc3ccc(F)cc3)C2)c(OC)c1 (centres undefined) | 2 | 4 | 1 | -4 | 13* | -2
COC(=O)C1=C(C(=O)OC)[C@@H]2N(C)c3ccc(OC)cc3[C@@]23C[C@@H](C(=O)OC)N(C(=O)CC(C)C)C3=N1 | -2 | 8 | 2 | 1 | 1 | -3
CCCCNC(=S)N(C)/N=C/c1c(C)[nH]c2ccccc12 | -3 | 8 | 6 | 4 | 12* | 13
COc1ccc(OC)c(/C=C2\S/C(=N/NC(=O)c3ccc4ccccc4c3)NC2=O)c1 | -13 | 3 | 11 | 0 | 17* | 12
CN(C)c1ccc(/C=C(/C#N)C(=O)Nc2nc3c(s2)CCN(Cc2ccccc2)C3)cc1 | -93 | -18 | 2 | -3 | -6 | 48*
CCCn1c(CCNc2nc(-c3ccc(Cl)c([N+](=O)[O-])c3)cs2)nc2cc(Cl)c(Cl)cc21 | 6 | 2 | 1 | -2 | 13* | 17
O=C(CN1CCCC1)NC12CC3CC(CC(C3)C1)C2 | 3 | 1 | -1 | 0 | 10* | -1
CCOC(=O)c1ccc(NC(=S)NC(=O)C2CCCC2)cc1 | -5 | 3 | 1 | 5 | -2 | 5
CC(C)NCC(=O)NC12CC3CC(CC(C3)C1)C2 | 2 | -10 | -1 | -7 | 1 | -12
O=C(CNC(=O)OCc1ccccc1)NC1(C(=O)O)CCCC1 | -7 | -5 | -2 | -1 | 0 | 16
O=C(NCCN1CCOCC1)C1CCN(c2nc3ccccc3o2)CC1 | 2 | / | -1 | / | 0 | 17
O=C(NCc1ccc(Cl)cc1)C(=O)NCC1OCCN1S(=O)(=O)c1cccs1 (centres undefined) | 0 | -3 | 0 | 4 | 2 | -10
Cc1ccc2cccc(Oc3ncnc4scc(-c5ccc(Cl)cc5)c34)c2n1 | -12 | -2 | 1 | 4 | 11* | 2
COc1ccc(Sc2ccc(/C=C3\C(=O)NN(c4ccccc4)C3=O)o2)cc1 | -4 | 3 | 2 | -1 | -25 | 1
CCNC(=S)Nc1cc(C)ccn1 | 1 | 1 | -4 | 2 | -10 | 1
O=C(CCc1ccccc1)NNC(=O)COc1ccccc1 | 3 | 2 | -2 | -7 | 13* | -4
COc1cc(/C=N/NC(=O)CCN2CCN(C)CC2)cc2c1OCO2 | 1 | -20 | 1 | -5 | 11* | -3
N#Cc1cccc(NC(=O)CC2CCCCC2)c1 | 3 | 7 | 7 | -5 | 12* | 13
O=C(Nc1nc2c(ccc3ccccc32)s1)c1ccco1 | -9 | -46 | 2 | -12 | 16* | 81*
COc1ccc(S(=O)(=O)N2CCc3ccccc3C2)cc1OC | 1 | 21* | 0 | 4 | 14* | -2
Fc1cccc(Nc2ncnc3c2cnn3-c2ccccc2)c1 | -6 | -9 | 4 | 0 | 28* | 16
COc1cc(/C=N\NS(=O)(=O)c2ccccc2)cc(OC)c1OC | 0 | -4 | 0 | -2 | 0 | 10
CCC(CC)NC(=O)c1ccc2nc[nH]c2c1 | 2 | 4 | 0 | 2 | 18* | -7
COc1cc2c(cc1OC)CN(C(=O)c1cc(C3CC3)nn1-c1ccccc1)CC2 | 0 | -3 | 0 | -3 | -3 | 13
Cc1ccccc1/C=N/NC(=O)c1ccc(-n2cnnn2)cc1 | 1 | -2 | -1 | -2 | 30* | 5
CCCN1C(=O)/C(=C/c2ccc(N3CCCC3)c(C)c2)NC1=S | -279 | 19 | 6 | 7 | -13 | 46*
N#C/C(=C/c1ccc(N2CCCCC2)o1)C(=O)Nc1ccc2ccccc2c1 | -118 | 9 | 4 | 3 | 0 | 32
O=C(O)c1ccc(N2CCN(c3ccc(Cl)cc3)CC2)c([N+](=O)[O-])c1 | 3 | 5 | 0 | 0 | -1 | -23
